Test results from ChEMBL document CHEMBL3425457, “Identification of Novel ROS Inducers: Quinone Derivatives Tethered to Long Hydrocarbon Chains” (J Med Chem, 2015).
Active and inactive are the calls of the source. The calls are words filed in the database; no cut-off is given here.

Columns and labels:
Assay type in all cases: functional, cell-based
A549 [1] = experiment: Induction of apoptosis in human A549 cells at 10 uM after 48 hrs by FACS analysis
A549 [2] = experiment: Induction of phosphorylation of JNK1/2 in human A549 cells after 3 hrs by Western blot analysis
Procedure, shortened: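 Dose-response phospho-blotting. A549 or HCT-116 cells were seeded at 6 × 10⁵ per dish overnight and treated for 3 h at 37 °C. Phospho-Akt, JNK, p38 and ERK1/2 were probed by western blot of RIPA lysates (25–50 μg, SDS-PAGE, PVDF, primary antibody overnight at 4 °C, HRP secondary 1:2000, ECL).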

HCT-116 = experiment: Induction of apoptosis in human HCT116 cells at 10 uM after 48 hrs by FACS analysis
A549 [3] = experiment: Induction of apoptosis in human A549 cells assessed as PARP cleavage after 48 hrs by Western blot analysis in presence of 10 mM NAC or 0.5 mM AA
Procedure, shortened: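 A549 or HCT-116 cells were pretreated with 10 mM NAC or 0.5 mM ascorbic acid, then given compound at 10 μM for 48 h. Cleaved PARP and p53 were assessed by western blot of RIPA lysates (25–50 μg protein, SDS-PAGE, PVDF, milk blocking, primary antibody overnight at 4 °C, HRP secondary, ECL).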

A549 [4] = experiment: Induction of ROS production in human A549 cells after 3 hrs by DCF-DA staining-based fluorescence assay
Procedure, shortened: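 For probe imaging, A549 cells were seeded on cover glass at 1 × 10⁶ per well and grown 18–24 h. They were treated for 3 h, then stained 30 min with 10 μM DCF-DA, DHE or APF. Cells were fixed in 4% formaldehyde for 20 min, washed twice with PBS and viewed by fluorescence microscopy.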

[5] = Induction of ROS production in HFF1 cells at 2 uM after 3 hrs by DCF-DA staining-based fluorescence assay relative to DMSO treated control; settings: Homo sapiens, HFF-1
Procedure, shortened: (§1)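 HFF-1 fibroblasts were grown on cover glass at 1 × 10⁶ per well for 18–24 h and exposed to compound for 3 h. They were then stained with 10 μM DCF-DA for 30 min. Cells were fixed in 4% formaldehyde for 20 min, PBS-washed and imaged by fluorescence microscopy.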

A549 [6] = experiment: Increase in oxidized […] level in human A549 cells at 10 uM after 4 hrs by luminescence assay
Procedure, shortened: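 Cellular GSH and GSSG levels were measured in A549 cells after 4 h of compound treatment.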

[7] = Induction of ROS production in HFF1 cells at 10 uM after 3 hrs by DCF-DA staining-based fluorescence assay relative to DMSO treated control; settings: Homo sapiens, HFF-1; procedure, shortened: as §1

Structure (SMILES)	Activity (A549 [1])	Activity (A549 [2])	Activity (HCT-116)	Activity (A549 [3])	Activity (A549 [4])	Activity [5]	Activity (A549 [6])	Activity [7]
CCCCCC/C=C\CCCCc1cc(O)cc(OC)c1O	Active	Dose-dependent effect	Active	inactive	–	–	–	–
CCCCCC/C=C\CCCCCCCCCc1cc(O)cc(OC)c1O	–	Dose-dependent effect	–	inactive	Active	inactive	Active	inactive
